≈ marks a conversion by molar mass, not a printed value. Calls of active or inactive are those of the source. No cut-off for these calls is given here.
Key:
3T3-L1 [1] = experiment: Inhibition of mouse 3T3-L1 cell differentiation at 2 uM
3T3-L1 (Mus musculus) = experiment: Inhibition of [1-14C]sodium acetate uptake in mouse 3T3-L1 cells at 2 uM
3T3-L1 [2] = experiment: Inhibition of mouse 3T3-L1 cell differentiation assessed as minimal effective concentration by oil-red O staining method
[3] = molecular target: T1, Peroxisome proliferator-activated receptor gamma (Homo sapiens, UniProt P37231); experiment: Binding affinity to PPARgamma
T1 sequence (P37231 whole entry): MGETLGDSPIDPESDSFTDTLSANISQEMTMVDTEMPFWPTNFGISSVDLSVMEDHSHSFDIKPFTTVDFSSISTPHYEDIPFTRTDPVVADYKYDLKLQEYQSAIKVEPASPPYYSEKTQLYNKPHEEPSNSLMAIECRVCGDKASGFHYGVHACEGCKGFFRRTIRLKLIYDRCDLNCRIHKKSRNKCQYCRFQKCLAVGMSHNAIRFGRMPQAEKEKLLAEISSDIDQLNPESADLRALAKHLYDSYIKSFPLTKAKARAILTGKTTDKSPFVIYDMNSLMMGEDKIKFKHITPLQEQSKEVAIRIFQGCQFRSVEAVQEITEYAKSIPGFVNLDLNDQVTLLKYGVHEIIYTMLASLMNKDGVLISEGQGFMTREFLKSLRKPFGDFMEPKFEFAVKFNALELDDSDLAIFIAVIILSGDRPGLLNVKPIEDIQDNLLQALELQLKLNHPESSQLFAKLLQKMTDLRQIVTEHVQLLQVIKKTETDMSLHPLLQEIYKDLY

3T3-L1 [4] = experiment: Stimulation of mouse 3T3-L1 cells differentiation at 2 to 4 uM in presence of guanosine; format: functional, cell-based
Procedure, shortened: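 3T3-L1 cells with 50 μM guanosine added to suppress IMPDH-related effects; adipocyte differentiation stimulation examined at 2–4 μM.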

[5] = molecular target: T2, Peroxisome proliferator-activated receptor gamma (Homo sapiens) (UniProt P37231); experiment: Antagonist activity at pioglitazone-stimulated PPARgamma transcriptional activity in U2OS cells at 1 uM; format: functional, cell-based
T2 sequence (whole entry): T1 sequence (P37231 whole entry)
Procedure, shortened: (§1)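 U2OS cells transfected with PPARγ expression plasmid, matching reporter plasmid and pCMV-β-galactosidase as internal control; reporter transcriptional activity measured with or without 1 μM pioglitazone stimulation; means of triplicate cultures.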

[6] = molecular target: T2, Peroxisome proliferator-activated receptor gamma (Homo sapiens); experiment: Activation of PPARgamma transcriptional activity in U20S cells at 0.01 to 1 uM; format: functional, cell-based; conditions: U2OS
Procedure, shortened: as §1

3T3-L1 [7] = experiment: Inhibition of mouse 3T3-L1 cell differentiation by oil-red O staining method; format: functional
Procedure, shortened: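 Insulin-induced differentiation of 3T3-L1 pre-adipocytes into adipocytes; reduction in oil-red O stained cells judged under a microscope to give minimal inhibitory concentration.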

| Structure (SMILES) | Activity (3T3-L1 [1]) | also measured |
| --- | --- | --- |
| COC(=O)CC/C(C)=C/Cc1c(OC)c(C)c2c(c1OS(=O)(=O)c1ccc(C)cc1)C(=O)OC2 | inactive | – |
| COC(=O)CC/C(C)=C/Cc1c(O)c2c(c(C)c1OC(=O)c1cccnc1)COC2=O | inactive | – |
| CCOC(=O)COc1c(C)c2c(c(O)c1C/C=C(\C)CCC(=O)OC)C(=O)OC2 | inactive | inhibition (3T3-L1 (Mus musculus)): 0% |
| COc1c(C)c2c(c(OC)c1C/C=C(\C)CCC(=O)O)C(=O)OC2 | inactive | – |
| COc1c(C)c2c(c(O)c1C/C=C(\C)CCC(=O)O)C(=O)OC2 [MYCOPHENOLIC ACID] | Active | Activity (3T3-L1 [2]): 0.2 µM; Kd [3]: 110 µM; Activity (3T3-L1 [4]): Active; Activity [5]: Active; Activity [6]: Active |
| COC(=O)CC/C(C)=C/Cc1c(O)c2c(c(C)c1OC(=O)c1ccncc1)COC2=O | inactive | inhibition (3T3-L1 (Mus musculus)): 3% |
| COC(=O)CC/C(C)=C/Cc1c(O)c(C)c2c(c1OS(=O)(=O)c1ccc(C)cc1)C(=O)OC2 | inactive | – |
| COC(=O)CC/C(C)=C/Cc1c(O)c2c(c(C)c1OC)COC2=O | Active | Activity [5]: Active |
| COCCOCOc1c(C/C=C(\C)CCC(=O)OC)c(OC(=O)c2cccnc2)c(C)c2c1C(=O)OC2 | inactive | – |
| C/C(=C\Cc1c(O)c(C)c2c(c1O)C(=O)OC2)CCC(=O)O | inactive | – |
| C/C=C/C1=CC(=O)[C@@H](O)[C@@H]1O [TERREIN] | – | MIC (3T3-L1 [7]): 81 µM (≈ 12.5 µg/mL) |
| COC(=O)CC/C(C)=C/Cc1c(O)c(C)c2c(c1O)C(=O)OC2 | inactive | – |
| CCOC(=O)COc1c(C)c2c(c(OCOCCOC)c1C/C=C(\C)CCC(=O)OC)C(=O)OC2 | inactive | – |
| COCCOCOc1c(C/C=C(\C)CCC(=O)OC)c(OC(=O)c2ccncc2)c(C)c2c1C(=O)OC2 | inactive | – |
| COCCOCOc1c(C/C=C(\C)CCC(=O)OC)c(O)c(C)c2c1C(=O)OC2 | inactive | inhibition (3T3-L1 (Mus musculus)): 10% |
| COc1c(C)c2c(c(OC(C)=O)c1C/C=C(\C)CCC(=O)O)C(=O)OC2 | Active | inhibition (3T3-L1 (Mus musculus)): 86%; Activity [5]: Active |
| COC(=O)CC/C(C)=C/Cc1c(OC)c(C)c2c(c1OC)C(=O)OC2 | inactive | – |
